# ChEMBL document CHEMBL4002604, “Evaluation of biological properties of 3,3',4,4'-benzophenonetetracarboxylic dianhydride derivatives and their ability to inhibit hexokinase activity” (2017)
# Assays:
# P19 [1] = assay: Cytotoxicity against undifferentiated mouse P19 cells assessed as mitochondrial superoxide anion level at 100 uM after 24 hrs by MitoSox dye based fluorescence assay relative to control; assay type: functional
# How it was run: (§1)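 Undifferentiated (P19SCs) or differentiated (P19dCs) P19 cells incubated 24 or 72 h with 1 or 100 µM. Mitochondrial membrane potential and mitochondrial superoxide levels measured and expressed relative to untreated control. Means ± SD from 4 independent measurements, at least 4 repeats each. Significance at p<0.05.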
# P19 [2] = assay: Cytotoxicity against undifferentiated mouse P19 cells assessed as cell mass at 1 to 100 uM after 48 hrs by SRB assay relative to control; assay type: functional
# How it was run: (§2)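 Cell mass by SRB assay in P19 cells (CRL-1825), either undifferentiated (P19SCs) or differentiated (P19dCs). Cells exposed to 1, 10 or 100 µM for 24, 48 or 72 h. Values expressed relative to untreated control. Means ± SD from at least 4 independent measurements, 6 repeats each. Significance vs control at p<0.05.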
# P19 [3] = assay: Cytotoxicity against differentiated mouse P19 cells assessed as cell mass at 1 to 100 uM after 48 hrs by SRB assay relative to control; assay type: functional; how it was run: as §2
# P19 [4] = assay: Cytotoxicity against differentiated mouse P19 cells assessed as metabolic activity at 1 to 100 uM after 24 hrs by resazurin assay relative to control; assay type: functional
# How it was run: (§3)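 Metabolic activity by resazurin reduction in undifferentiated (P19SCs) or differentiated (P19dCs) P19 cells. Exposure to 1, 10 or 100 µM for 24, 48 or 72 h. Read-out relative to untreated control. Significance vs control at p<0.05.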
# P19 [5] = assay: Cytotoxicity against differentiated mouse P19 cells assessed as mitochondrial superoxide anion level at 100 uM after 24 hrs by MitoSox dye based fluorescence assay relative to control; assay type: functional; how it was run: as §1
# P19 [6] = assay: Cytotoxicity against undifferentiated mouse P19 cells assessed as metabolic activity at 1 to 100 uM after 48 hrs by resazurin assay relative to control; assay type: functional; how it was run: as §3
# P19 [7] = assay: Cytotoxicity against undifferentiated mouse P19 cells assessed as mitochondrial membrane potential at 100 uM after 24 hrs by TMRF dye based fluorescence assay relative to control; assay type: functional; how it was run: as §1
# P19 [8] = assay: Cytotoxicity against differentiated mouse P19 cells assessed as cell mass at 1 to 100 uM after 72 hrs by SRB assay relative to control; assay type: functional; how it was run: as §2
# P19 [9] = assay: Cytotoxicity against differentiated mouse P19 cells assessed as mitochondrial membrane potential at 100 uM after 24 hrs by TMRF dye based fluorescence assay relative to control; assay type: functional; how it was run: as §1
# P19 [10] = assay: Cytotoxicity against undifferentiated mouse P19 cells assessed as mitochondrial superoxide anion level at 1 uM after 24 hrs by MitoSox dye based fluorescence assay relative to control; assay type: functional; how it was run: as §1
# P19 [11] = assay: Cytotoxicity against undifferentiated mouse P19 cells assessed as cell mass at 1 to 100 uM after 72 hrs by SRB assay relative to control; assay type: functional; how it was run: as §2
# P19 [12] = assay: Cytotoxicity against differentiated mouse P19 cells assessed as cell mass at 1 to 100 uM after 24 hrs by SRB assay relative to control; assay type: functional; how it was run: as §2
# P19 [13] = assay: Cytotoxicity against differentiated mouse P19 cells assessed as mitochondrial superoxide anion level at 100 uM after 72 hrs by MitoSox dye based fluorescence assay relative to control; assay type: functional; how it was run: as §1
# P19 [14] = assay: Cytotoxicity against undifferentiated mouse P19 cells assessed as metabolic activity at 1 to 100 uM after 72 hrs by resazurin assay relative to control; assay type: functional; how it was run: as §3
# P19 [15] = assay: Cytotoxicity against undifferentiated mouse P19 cells assessed as mitochondrial superoxide anion level at 1 uM after 72 hrs by MitoSox dye based fluorescence assay relative to control; assay type: functional; how it was run: as §1
# P19 [16] = assay: Cytotoxicity against undifferentiated mouse P19 cells assessed as cell mass at 1 to 100 uM after 24 hrs by SRB assay relative to control; assay type: functional; how it was run: as §2
# P19 [17] = assay: Cytotoxicity against differentiated mouse P19 cells assessed as mitochondrial membrane potential at 1 uM after 24 hrs by TMRF dye based fluorescence assay relative to control; assay type: functional; how it was run: as §1
# [18] = molecular target: T1, Hexokinase-2 (Homo sapiens) (UniProt P52789); assay: Inhibition of recombinant human HK2 using [U-14C]-labeled glucose as substrate in presence of ATP and NADP by G6PD enzyme coupled spectrophotometric assay; settings: in the assay text read “glucose” for “[U-14C]-labeled glucose”
# T1 sequence (whole entry): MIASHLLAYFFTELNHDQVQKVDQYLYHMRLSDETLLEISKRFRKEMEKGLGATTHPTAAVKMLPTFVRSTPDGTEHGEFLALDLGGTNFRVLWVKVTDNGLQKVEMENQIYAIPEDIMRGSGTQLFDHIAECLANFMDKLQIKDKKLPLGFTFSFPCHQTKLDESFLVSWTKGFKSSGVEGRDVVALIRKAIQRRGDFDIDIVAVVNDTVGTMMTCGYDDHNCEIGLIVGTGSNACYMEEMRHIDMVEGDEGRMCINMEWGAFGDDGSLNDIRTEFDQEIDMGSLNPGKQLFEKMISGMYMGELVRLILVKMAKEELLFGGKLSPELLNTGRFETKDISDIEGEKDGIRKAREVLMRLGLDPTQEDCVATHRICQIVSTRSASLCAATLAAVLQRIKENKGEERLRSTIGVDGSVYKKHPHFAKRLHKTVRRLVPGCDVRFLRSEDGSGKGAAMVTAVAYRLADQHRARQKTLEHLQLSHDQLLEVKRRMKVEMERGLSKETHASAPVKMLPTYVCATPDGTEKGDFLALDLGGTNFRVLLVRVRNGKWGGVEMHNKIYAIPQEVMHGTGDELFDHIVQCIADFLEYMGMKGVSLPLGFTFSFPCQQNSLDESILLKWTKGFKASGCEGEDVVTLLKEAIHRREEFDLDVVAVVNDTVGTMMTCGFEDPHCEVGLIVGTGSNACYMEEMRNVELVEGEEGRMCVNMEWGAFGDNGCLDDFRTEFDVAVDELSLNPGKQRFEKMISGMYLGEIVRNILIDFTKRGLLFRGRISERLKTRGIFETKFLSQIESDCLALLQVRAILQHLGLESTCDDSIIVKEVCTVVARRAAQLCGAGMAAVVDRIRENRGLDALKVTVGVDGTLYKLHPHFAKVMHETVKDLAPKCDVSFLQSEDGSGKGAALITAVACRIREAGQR
# How it was run: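 Coupled hexokinase assay at 340 nm following G6P-dependent NADP→NADPH conversion. Enzyme source is freshly prepared, centrifuged undifferentiated P19 lysate supernatant or recombinant human HKII. Buffer: 100 mM Tris-HCl pH 8.0, 0.5 mM EDTA, 10 mM MgCl2, 2 mM glucose, 0.1 mM NADP, 0.1 U/ml G6PD. Preincubated 10 min at 37°C; reaction started with 10 mM ATP. Means ± SD, 4 experiments, at least 4 repeats each.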
# P19 [19] = assay: Cytotoxicity against differentiated mouse P19 cells assessed as mitochondrial superoxide anion level at 1 uM after 72 hrs by MitoSox dye based fluorescence assay relative to control; assay type: functional; how it was run: as §1
# P19 [20] = assay: Cytotoxicity against differentiated mouse P19 cells assessed as metabolic activity at 1 to 100 uM after 48 hrs by resazurin assay relative to control; assay type: functional; how it was run: as §3
# P19 [21] = assay: Cytotoxicity against undifferentiated mouse P19 cells assessed as mitochondrial membrane potential at 1 uM after 24 hrs by TMRF dye based fluorescence assay relative to control; assay type: functional; how it was run: as §1
smiles,measurement,setting,value
O=C(c1ccc2c(c1)C(=O)N(c1cccc(O)c1)C2=O)c1ccc2c(c1)C(=O)N(c1cccc(O)c1)C2=O,Activity,P19 [1],55.1%
same,Activity,P19 [2],79.9%
same,Activity,P19 [3],102.2%
same,Activity,P19 [4],100%
same,Activity,P19 [5],117.4%
same,Activity,P19 [6],76.5%
same,Activity,P19 [7],91%
same,Activity,P19 [8],71.9%
same,Activity,P19 [9],96.4%
same,Activity,P19 [10],83.2%
same,Activity,P19 [11],58.9%
same,Activity,P19 [12],100%
same,Activity,P19 [13],149.1%
same,Activity,P19 [14],59.8%
same,Activity,P19 [15],106%
same,Activity,P19 [16],103.3%
same,Activity,P19 [17],94.5%
same,inhibition,[18],Dose-dependent effect
same,Activity,P19 [19],105.3%
same,Activity,P19 [20],97.5%
same,Activity,P19 [21],86%
